Test results reported in ChEMBL document CHEMBL3994667, “Small Molecule Lysyl Oxidase-like 2 (LOXL2) Inhibitors: The Identification of an Inhibitor Selective for LOXL2 over LOX” (ACS Med Chem Lett, 2017).

Assays:
Lysyl oxidase homolog 2 [1] = target: T1, Lysyl oxidase homolog 2 (Homo sapiens, UniProt Q9Y4K0); assay: Inhibition of full length recombinant human LOXL2 expressed in CHO cells assessed as reduction in H2O2 production using DAP as substrate preincubated for 2 hrs followed by substrate addition measured every 2 minutes for 50 minutes by Amplex red dye based fluorescence assay
T1 sequence (Q9Y4K0 whole entry): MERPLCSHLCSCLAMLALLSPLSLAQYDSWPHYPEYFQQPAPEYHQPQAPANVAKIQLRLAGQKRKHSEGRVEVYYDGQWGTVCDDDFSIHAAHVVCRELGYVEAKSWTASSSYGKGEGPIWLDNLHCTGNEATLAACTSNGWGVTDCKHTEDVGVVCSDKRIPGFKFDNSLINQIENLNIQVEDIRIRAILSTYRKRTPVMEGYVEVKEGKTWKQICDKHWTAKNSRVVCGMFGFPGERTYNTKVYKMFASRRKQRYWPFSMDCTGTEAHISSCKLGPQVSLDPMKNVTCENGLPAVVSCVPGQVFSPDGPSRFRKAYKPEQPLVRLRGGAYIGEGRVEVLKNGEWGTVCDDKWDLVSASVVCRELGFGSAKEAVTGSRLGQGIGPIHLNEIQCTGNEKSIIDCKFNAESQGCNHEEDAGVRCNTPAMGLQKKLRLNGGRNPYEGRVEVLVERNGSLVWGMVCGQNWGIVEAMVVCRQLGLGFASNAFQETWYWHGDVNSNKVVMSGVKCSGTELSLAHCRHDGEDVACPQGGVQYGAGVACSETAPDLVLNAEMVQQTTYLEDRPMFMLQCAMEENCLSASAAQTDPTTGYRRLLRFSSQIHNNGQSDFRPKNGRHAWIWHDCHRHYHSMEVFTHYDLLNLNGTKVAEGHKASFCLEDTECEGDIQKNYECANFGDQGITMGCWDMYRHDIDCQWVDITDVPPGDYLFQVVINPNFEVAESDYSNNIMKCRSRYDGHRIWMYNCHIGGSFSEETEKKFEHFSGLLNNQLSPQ

Lysyl oxidase homolog 2 [2] = target: T2, Lysyl oxidase homolog 2 (Rattus norvegicus, UniProt B5DF27); assay: Inhibition of full length recombinant rat LOXL2 expressed in CHO cells assessed as reduction in H2O2 production using DAP as substrate preincubated for 2 hrs followed by substrate addition measured every 2 minutes for 50 minutes in presence of BSA by Amplex red dye based fluorescence assay
T2 sequence (B5DF27 whole entry): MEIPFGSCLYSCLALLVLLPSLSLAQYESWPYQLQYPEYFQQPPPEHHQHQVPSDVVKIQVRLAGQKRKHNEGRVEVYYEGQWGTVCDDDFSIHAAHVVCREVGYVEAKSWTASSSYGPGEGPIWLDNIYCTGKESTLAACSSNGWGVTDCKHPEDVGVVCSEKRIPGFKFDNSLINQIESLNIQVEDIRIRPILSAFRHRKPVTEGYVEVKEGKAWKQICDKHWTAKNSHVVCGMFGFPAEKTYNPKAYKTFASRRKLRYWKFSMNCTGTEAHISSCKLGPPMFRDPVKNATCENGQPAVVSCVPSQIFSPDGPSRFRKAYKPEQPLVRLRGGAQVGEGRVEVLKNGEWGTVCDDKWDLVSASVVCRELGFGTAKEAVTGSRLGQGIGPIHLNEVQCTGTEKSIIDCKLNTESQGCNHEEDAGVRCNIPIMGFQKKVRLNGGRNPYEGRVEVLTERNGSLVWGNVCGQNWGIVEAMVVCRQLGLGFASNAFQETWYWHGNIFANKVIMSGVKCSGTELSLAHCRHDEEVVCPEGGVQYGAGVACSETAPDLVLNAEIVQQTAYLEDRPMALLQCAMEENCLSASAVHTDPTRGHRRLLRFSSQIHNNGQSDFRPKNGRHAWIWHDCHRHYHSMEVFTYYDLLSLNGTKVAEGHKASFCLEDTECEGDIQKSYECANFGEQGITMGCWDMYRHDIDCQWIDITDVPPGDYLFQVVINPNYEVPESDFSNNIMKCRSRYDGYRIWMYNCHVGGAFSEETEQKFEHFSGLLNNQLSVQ
How it was run: (§1)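 Rodent LOXL2 is tested under the same conditions as the BSA-supplemented assay: conditioned media plus BSA, with DAP as substrate and Amplex Red detection of H2O2. Species are mouse and rat. IC50 is the geometric mean x/÷ geometric standard deviation from 3 determinations.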

Lysyl oxidase homolog 2 [3] = target: T1, Lysyl oxidase homolog 2; assay: Inhibition of full length recombinant human LOXL2 expressed in CHO cells assessed as reduction in H2O2 production using DAP as substrate preincubated for 15 mins followed by substrate addition measured every 2 minutes for 50 minutes by Amplex red dye based fluorescence assay
How it was run: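 Enzyme source: serum-free concentrated conditioned medium from CHO cells stably expressing human LOXL2. Inhibitor preincubated with enzyme for 15 min, then 1,5-diaminopentane (DAP) added. H2O2 from oxidative deamination read by Amplex Red. IC50 reported as geometric mean x/÷ geometric SD, with N given.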

Protein-lysine 6-oxidase = target: T3, Protein-lysine 6-oxidase (Homo sapiens, UniProt P28300); assay: Inhibition of full length recombinant human LOX expressed in HEK cells assessed as reduction in H2O2 production using DAP as substrate preincubated for 2 hrs followed by substrate addition measured every 2 minutes for 50 minutes in presence of BSA by Amplex red dye based fluorescence assay
T3 sequence (P28300 whole entry): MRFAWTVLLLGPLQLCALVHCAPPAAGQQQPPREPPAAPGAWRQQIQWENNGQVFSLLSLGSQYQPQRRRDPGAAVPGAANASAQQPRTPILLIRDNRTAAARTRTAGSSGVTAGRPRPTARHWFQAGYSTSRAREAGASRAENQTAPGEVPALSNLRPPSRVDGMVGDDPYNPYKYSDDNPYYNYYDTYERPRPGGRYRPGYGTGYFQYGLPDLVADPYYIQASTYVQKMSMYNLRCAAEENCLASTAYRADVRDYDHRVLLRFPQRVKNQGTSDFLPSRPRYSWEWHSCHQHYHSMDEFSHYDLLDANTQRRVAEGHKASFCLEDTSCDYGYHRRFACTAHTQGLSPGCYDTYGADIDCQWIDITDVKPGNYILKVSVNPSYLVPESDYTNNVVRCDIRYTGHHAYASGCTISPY
How it was run: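 Enzyme source: serum-free conditioned media from HEK cells stably expressing human LOX, with BSA added to give measurable activity. Activity is measured as H2O2 from oxidative deamination of 1,5-diaminopentane (DAP), read by Amplex Red. IC50 is given as geometric mean x/÷ geometric standard deviation, with N-values reported.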

Lysyl oxidase homolog 2 [4] = target: T1, Lysyl oxidase homolog 2; assay: Inhibition of full length recombinant human LOXL2 expressed in CHO cells assessed as reduction in H2O2 production using DAP as substrate preincubated for 2 hrs followed by substrate addition measured every 2 minutes for 50 minutes in presence of BSA by Amplex red dye based fluorescence assay
How it was run: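 Serum-free concentrated conditioned medium from CHO cells stably expressing human LOXL2, supplemented with BSA. Compounds preincubated for 2 h (the screening preincubation time). Substrate was 1,5-diaminopentane, and the H2O2 formed was detected with Amplex Red. IC50 given as geometric mean x/÷ geometric SD over N determinations.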

Lysyl oxidase homolog 2 [5] = target: T4, Lysyl oxidase homolog 2 (Mus musculus, UniProt P58022); assay: Inhibition of full length recombinant mouse LOXL2 expressed in CHO cells assessed as reduction in H2O2 production using DAP as substrate preincubated for 2 hrs followed by substrate addition measured every 2 minutes for 50 minutes in presence of BSA by Amplex red dye based fluorescence assay; type: cell-based; how it was run: as §1
T4 sequence (P58022 whole entry): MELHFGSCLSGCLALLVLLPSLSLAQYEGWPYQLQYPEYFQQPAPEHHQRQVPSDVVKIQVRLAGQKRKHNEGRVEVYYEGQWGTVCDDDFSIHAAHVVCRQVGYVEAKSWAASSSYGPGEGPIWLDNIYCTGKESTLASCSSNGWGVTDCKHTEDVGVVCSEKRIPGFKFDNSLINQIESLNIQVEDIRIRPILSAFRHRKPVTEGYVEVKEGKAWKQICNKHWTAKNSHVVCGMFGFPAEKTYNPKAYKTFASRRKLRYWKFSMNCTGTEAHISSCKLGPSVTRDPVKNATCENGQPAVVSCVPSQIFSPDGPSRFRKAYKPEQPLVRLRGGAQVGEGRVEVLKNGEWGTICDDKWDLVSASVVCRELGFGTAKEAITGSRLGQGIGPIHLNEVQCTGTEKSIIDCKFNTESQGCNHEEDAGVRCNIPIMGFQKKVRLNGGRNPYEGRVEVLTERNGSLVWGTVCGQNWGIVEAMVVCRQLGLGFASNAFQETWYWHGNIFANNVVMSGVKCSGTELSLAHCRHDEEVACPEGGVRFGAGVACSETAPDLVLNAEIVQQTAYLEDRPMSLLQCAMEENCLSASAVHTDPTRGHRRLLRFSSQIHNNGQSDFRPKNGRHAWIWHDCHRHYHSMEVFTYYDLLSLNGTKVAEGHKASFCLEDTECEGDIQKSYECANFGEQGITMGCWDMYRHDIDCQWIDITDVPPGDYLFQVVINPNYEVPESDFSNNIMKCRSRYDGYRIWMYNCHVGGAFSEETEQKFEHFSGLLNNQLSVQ

Row | IC50 (Lysyl oxidase homolog 2 [1]) [nM] | Structure (SMILES) | other results
1 | 26000 | NCc1ccc(F)cc1 | –
2 | 47000 | NCc1ccc(N)cc1 | –
3 | 719 | NCc1ccc([N+](=O)[O-])cc1 | –
4 | > 31000 | NCc1cc(-c2cccnc2)ncc1C(F)(F)F | –
5 | 1110 | N=C(N)c1ccc(CN)cc1 | –
6 | 431 | NCc1ccncc1F | –
7 | 64700 | NCc1ccccc1 [BENZYLAMINE] | –
8 | > 100000 | CNCc1ccc(C#N)cc1 | –
9 | 3540 | COC(=O)c1cccc(CN)c1 | –
10 | 4970 | N=C(N)c1cccc(CN)c1 | –
11 | 1220 | NCc1ccncc1 | –
12 | 203 | NCc1ccnc(-n2ccnc2)c1 | –
13 | 385 | NCc1ccnc(F)c1 | –
14 | 6040 | NCc1ccnc2ccccc12 | –
15 | 321 | NCc1ccnc(-c2cccnc2)c1 | –
16 | 670 | N#Cc1ccc(CN)cc1 | –
17 | 902 | NCc1ccc(-c2nccs2)cc1 | –
18 | 3620 | COC(=O)c1ccc(CN)cc1 | –

Row | Structure (SMILES) | IC50 (Lysyl oxidase homolog 2 [1]) [nM] | other results
19 | N#CCCN | 66 | IC50 (Lysyl oxidase homolog 2 [2]): 127 nM; IC50 (Lysyl oxidase homolog 2 [3]): 243 nM; IC50 (Protein-lysine 6-oxidase): 550 nM; IC50 (Lysyl oxidase homolog 2 [4]): 83 nM; IC50 (Lysyl oxidase homolog 2 [5]): 128 nM
20 | N[C@@H]1C[C@H]1c1ccccc1.N[C@H]1C[C@@H]1c1ccccc1 [TRANYLCYPROMINE] | > 100000 | –
21 | NCCc1ccccc1 [PHENETHYLAMINE] | 60100 | –
22 | NCCc1ccncc1 | 8210 | –
